The text below walks through data of PMC6287576 (International Journal for Parasitology: Drugs and Drug …, 2018).

Converted amounts (≈) assume the structure as drawn. Counter-ions that a name gives are not always drawn.

For test [1], the system named is recombinant A. suum N-AChR. The conditions noted are these: ref Zheng et al., 2017; cited from earlier work.
For test [2], the target named is T1, P. equorum N-AChR (ACR-16) (Parascaris equorum, UniProt A0A3S9VMQ8).
T1 sequence (A0A3S9VMQ8 25-504): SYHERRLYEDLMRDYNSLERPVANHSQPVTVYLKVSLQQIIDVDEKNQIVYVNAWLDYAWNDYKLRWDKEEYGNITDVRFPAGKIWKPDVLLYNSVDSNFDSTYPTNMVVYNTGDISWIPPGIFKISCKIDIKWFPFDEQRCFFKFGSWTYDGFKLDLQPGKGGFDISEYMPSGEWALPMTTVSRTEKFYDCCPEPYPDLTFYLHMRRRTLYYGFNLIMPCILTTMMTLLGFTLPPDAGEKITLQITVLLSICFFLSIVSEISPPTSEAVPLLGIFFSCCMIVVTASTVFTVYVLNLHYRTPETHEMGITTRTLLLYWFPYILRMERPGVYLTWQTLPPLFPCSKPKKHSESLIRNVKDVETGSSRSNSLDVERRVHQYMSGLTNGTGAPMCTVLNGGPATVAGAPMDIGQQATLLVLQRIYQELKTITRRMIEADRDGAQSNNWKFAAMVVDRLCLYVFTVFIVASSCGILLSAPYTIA
The test is described as follows: Two-electrode voltage-clamp, Peq-N-AChR in Xenopus oocytes. It is filed as cell-based. Particulars: for Hill slope: Peq N-AChR; for current elicited by perfusion: Peq-N-AChR, 100 μM. A general note: Two-electrode voltage clamp is typically applied to oocytes expressing channels or transporters.

Test [3] deals with T2, C. elegans N-AChR (ACR-16) (Caenorhabditis elegans, UniProt P48180).
T2 sequence (P48180 20-498): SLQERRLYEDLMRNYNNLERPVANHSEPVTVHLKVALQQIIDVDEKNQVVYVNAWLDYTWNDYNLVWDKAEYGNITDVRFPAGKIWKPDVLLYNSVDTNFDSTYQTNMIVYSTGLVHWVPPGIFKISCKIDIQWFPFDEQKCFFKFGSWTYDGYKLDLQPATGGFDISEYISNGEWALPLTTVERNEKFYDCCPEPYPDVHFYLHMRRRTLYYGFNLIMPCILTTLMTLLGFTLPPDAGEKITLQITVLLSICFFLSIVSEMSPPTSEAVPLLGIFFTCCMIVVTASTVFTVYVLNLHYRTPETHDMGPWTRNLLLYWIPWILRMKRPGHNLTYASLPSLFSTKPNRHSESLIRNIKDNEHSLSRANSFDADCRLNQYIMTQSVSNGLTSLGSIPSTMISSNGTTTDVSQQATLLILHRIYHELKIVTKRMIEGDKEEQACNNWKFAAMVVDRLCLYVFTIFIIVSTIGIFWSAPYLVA
The test is described as follows: Two-electrode voltage-clamp, Cel-N-AChR in Xenopus oocytes. It counts as cell-based. The conditions noted are these: for Hill slope: Cel N-AChR.

The subject of test [4] is H. contortus L3 larvae, anthelmintic-susceptible Weybridge isolate. The test is described as follows: Automated larval migration assay. Particulars: Haemonchus contortus, read-out: IC50 (L3 migration, ALMA).
In test [5] the test system is H. contortus L3 larvae, Lev/Pyr/Ivm multi-resistant Kokstad isolate. The test is described as follows: Automated larval migration assay. Further details: species or system Haemonchus contortus. Particulars: for IC50: Haemonchus contortus, read-out: IC50 (L3 migration, ALMA); for resistance factor between Kok and Wey: based on respective ALMA IC50 values.
Another test relates to H. contortus L-AChR-2. The test is described as follows: Two-electrode voltage-clamp, Hco-L-AChR-2 in Xenopus oocytes. It counts as cell-based, Haemonchus contortus. Particulars: 100 μM.
In test [6] the test system is C. elegans Bristol N2 (wild type). The test is described as follows: C. elegans paralysis assay, N2. On the set-up: species or system Caenorhabditis elegans. Particulars: agar plate containing 31 mM drug, 15-60 min.
The test system of test [7] is C. elegans acr-16 (ok789) mutant lacking N-AChR. The test is described as follows: C. elegans paralysis assay, acr-16 mutant. Further details: species or system Caenorhabditis elegans. Particulars: agar plate containing 31 mM drug, 15-60 min.
Test [8] has as its system C. elegans L-AChR. The test is described as follows: Two-electrode voltage-clamp, Cel-L-AChR in Xenopus oocytes. It is filed as cell-based, Caenorhabditis elegans. The conditions noted are these: 100 μM.
Test [9] has as its system C. elegans lev-8 (ok1519) mutant lacking L-AChR. The test is described as follows: C. elegans paralysis assay, lev-8 mutant. On the set-up: species or system Caenorhabditis elegans. The conditions noted are these: agar plate containing 31 mM drug, 15-60 min.
In another test the test system is H. contortus L-AChR-1. The test is described as follows: Two-electrode voltage-clamp, Hco-L-AChR-1 in Xenopus oocytes. It counts as cell-based, Haemonchus contortus. The conditions noted are these: 100 μM.
The subject of test [10] is C. elegans L-AChR. The conditions noted are these: recombinant C. elegans L-AChR in Xenopus oocytes; ref Boulin et al., 2008; cited from earlier work.
Test [11] deals with H. contortus Weybridge isolate (eggs). Briefly: Egg hatch assay, Weybridge isolate. Further details: species or system Haemonchus contortus. The conditions noted are these: triplicate. The method in brief: (§1)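 Benzimidazole test compound applied to eggs of each sheep-passaged isolate to establish benzimidazole susceptibility or resistance status. Method followed a published egg hatch protocol. ED50 reported in μg/ml, from triplicate tests.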

Test [12] has as its system H. contortus Kokstad isolate (eggs). Briefly: Egg hatch assay, Kokstad isolate. On the set-up: species or system Haemonchus contortus. The conditions noted are these: triplicate. The method in brief: as §1

Turning to `C#Cc1cncc([C@@H]2CCCCN2)c1` [(S)-5-ethynyl-anabasine], the agonist potency entry in test [1] was “higher agonist potency than other nicotine alkaloids”.

The term Hill slope denotes a measure of the steepness of the concentration-response curve. As a reminder, the EC50 is the midpoint of the concentration-response curve. High values mean a need for much substance, low ones an effect from little substance. In the case of `CC(=O)OCC[N+](C)(C)C` [Acetylcholine, Acetylcholine chloride], in [2], the Hill slope amounted to 2.0 ± 0.2 and the “current elicited by perfusion” value is on record as “robust currents in the μA range”. In test [3], this molecule displayed a half-maximal effective concentration (EC50) of 22 ± 1.2 µM and a Hill slope of 2.1 ± 0.4. Also, the “current elicited by perfusion” value in test [3] (Cel-N-AChR, 100 μM) is listed as “robust currents in the μA range”.

Regarding `c1cncc([C@@H]2CCCCN2)c1` [Anabasine, anabasine], the IC50 was found to be 179 ± 7.9 µM in test [4] and 141 ± 6.9 µM in test [5]. For the same molecule, the EC50 in test [2] came to 1.7 ± 0.1 µM; in [3] it was 27.5 ± 0.9 µM. For the same molecule, the Hill slope in [2] stood at 1.8 ± 0.2; in [3], 2.4 ± 0.4. Moreover, the “current elicited by perfusion” value in [2] is reported as “very similar currents as for Nic”; in [3] (Cel-N-AChR, 100 μM) it was “very similar currents as for Nic”. Moreover, the values for the response of oocytes entry in the test on H. contortus L-AChR-2, in the test on C. elegans L-AChR [8] and in the test with H. contortus L-AChR-1 were “very small currents on few oocytes”, “failed to induce significant response” and “failed to induce significant response”, respectively. Moreover, the “effect on motility (paralysis)” value in test [6] is on record as “affected”; in test [7], “significantly less sensitive”; in test [9] it was “affected”.

Take `c1ccc([C@H]2CN3CCSC3=N2)cc1` [Levamisole, (−)-tetramisole hydrochloride]: the “sensitivity of recombinant receptor” value in the test with C. elegans L-AChR [10] was “sensitive”. For the same molecule, the IC50 in test [4] was determined as 1.14 ± 0.03 µM. Further, in test [5], the IC50 was 14 ± 0.35 µM; the “resistance factor between Kok and Wey” value was found to be 12.3.

Turning to `CN1CCC[C@H]1c1cccnc1` [Nicotine, (−)-nicotine hydrogen tartrate], in the test on C. elegans L-AChR [10], the “sensitivity of recombinant receptor” value was “insensitive”. Also, the IC50 in [4] was 611 ± 55.1 µM; in test [5] it was 1170 ± 67.7 µM. Besides, the EC50 in test [2] worked out at 2.9 ± 0.5 µM; in test [3], 15.1 ± 1.3 µM. Also, the Hill slope in test [2] is reported as 1.7 ± 0.2; in test [3] it was 2.2 ± 0.2. Moreover, the Emax at 100 µM in test [2] (read-out: % of ACh response) was determined as 96.6 ± 9.2%. The response of oocytes entry was “responded robustly” with H. contortus L-AChR-2, “failed to induce significant response” in the test with C. elegans L-AChR [8] and “failed to induce significant response” in the test on H. contortus L-AChR-1. For the same molecule, the “effect on motility (paralysis)” value in test [6] was “affected”; in [7] it was “significantly less sensitive”; in [9], “affected”. Moreover, the “% of ACh response” value in [3] (Cel-N-AChR, 100 μM) is 79.5 ± 7.5%.

On to `CN1CCCN=C1/C=C/c1cccs1` [Pyrantel, pyrantel citrate], for which the IC50 in test [4] is 0.77 ± 0.01 µM. For the same molecule, in [5], the IC50 stood at 18.5 ± 1.32 µM; the “resistance factor between Kok and Wey” value is listed as 23.9.

`c1ccc2[nH]c(-c3cscn3)nc2c1` [TBZ, thiabendazole]: the “ED50 (egg hatch assay)” value in test [11] amounted to 0.024 ± 0.001 µg/mL (≈ 0.119 µM); in test [12] it was 0.437 ± 0.205 µg/mL (≈ 2.17 µM).

In the case of (±)-nornicotine, the Hill slope in test [2] was determined as 1.9 ± 0.3; in test [3], 2.7 ± 0.4. The “current elicited by perfusion” value is given as “very similar currents as for Nic” in test [2] and “very similar currents as for Nic” in test [3] (Cel-N-AChR, 100 μM). The results for the response of oocytes result in the test on H. contortus L-AChR-2, in the test on C. elegans L-AChR [8] and with H. contortus L-AChR-1 were “very small currents on few oocytes”, “failed to induce significant response” and “failed to induce significant response”, respectively. The “effect on motility (paralysis)” value in test [6] was “affected”; in [7], “significantly less sensitive”; in test [9], “affected”.

Turning to ivermectin, in test [5], the “resistance factor between Kok and Wey” value was 15.1.
